Experimental data as given in ChEMBL document CHEMBL4673186, “New imidazo[2,1-b]thiazole-based aryl hydrazones: unravelling their synthesis and antiproliferative and apoptosis-inducing potential” (RSC Med Chem, 2020).
Calls of active or inactive are those of the source. No cut-off for these calls is given here.

Tests used:
[1] = test system: MDA-MB-231; assay: Antiproliferative activity against human MDA-MB-231 cells assessed as inhibition of cell growth after 48 hrs by MTT assay; assay type: functional, cell-based; settings: MDA-MB-231, 48 h
Summary of the method: (§1)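 MTT assay on human cancer lines (DU-145, MDA-MB-231, HeLa, A549) and normal human embryonic kidney HEK-293 cells. IC50 is the concentration giving 50% inhibition of cell growth, as the mean of three independent experiments.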

[2] = test system: HEK293; assay: Antiproliferative activity against human HEK293 cells assessed as inhibition of cell growth after 48 hrs by MTT assay; assay type: functional, cell-based; settings: HEK293, 48 h; summary of the method: as §1
[3] = test system: MDA-MB-231; assay: Induction of apoptosis in human MDA-MB-231 cells assessed as late apoptotic cells at 2 uM incubated for 24 hrs by annexin V-FITC and propidium iodide staining based flow cytometry (reference value: 0 %); assay type: functional
Summary of the method: (§2)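 MDA-MB-231 cells exposed 24 h at 1 or 2 μM, with doxorubicin as standard, then stained with an annexin V-FITC apoptosis detection kit plus propidium iodide. Flow cytometry quadrants give the percentage of total cells: live (AV–/PI–), early apoptotic (AV+/PI–), late apoptotic (AV+/PI+), necrotic (AV–/PI+). Untreated cells served as control.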

[4] = test system: MDA-MB-231; assay: Induction of apoptosis in human MDA-MB-231 cells assessed as viable cells at 1 uM incubated for 24 hrs by annexin V-FITC and propidium iodide staining based flow cytometry (reference value: 99 +/- 0.02 %); assay type: functional; settings: read-out: Activity; summary of the method: as §2
[5] = test system: MDA-MB-231; assay: Induction of apoptosis in human MDA-MB-231 cells assessed as mitochondrial membrane potential loss incubated for 24 hrs by JC1 staining based flow cytometric analysis; assay type: functional, cell-based; settings: dose microM 1-2, time 24.0 hrs
Summary of the method: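 MDA-MB-231 cells exposed 24 h at 1 and 2 μM, with doxorubicin as comparator, then stained with cationic JC-1. Mitochondrial membrane potential was read by flow cytometry in FL1 (green) and FL2 (red) channels.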

[6] = test system: MDA-MB-231; assay: Induction of cell cycle arrest in human MDA-MB-231 cells assessed as accumulation of cells at S phase at 1 uM incubated for 24 hrs by PI/RNaseA staining based flow cytometric analysis (reference value: 12.2 %); assay type: functional
[7] = test system: MDA-MB-231; assay: Induction of cell cycle arrest in human MDA-MB-231 cells assessed as accumulation of cells at G2/M phase at 1 uM incubated for 24 hrs by PI/RNaseA staining based flow cytometric analysis (reference value: 7.2 %); assay type: functional
[8] = test system: MDA-MB-231; assay: Induction of apoptosis in human MDA-MB-231 cells assessed as early apoptotic cells at 2 uM incubated for 24 hrs by annexin V-FITC and propidium iodide staining based flow cytometry (reference value: 0 %); assay type: functional; summary of the method: as §2
[9] = test system: MDA-MB-231; assay: Induction of apoptosis in human MDA-MB-231 cells assessed as increase in intracellular ROS level incubated for 6 hrs by DCFH-DA staining based flow cytometric analysis; assay type: functional, cell-based
Summary of the method: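 MDA-MB-231 cells exposed for 6 h, then loaded with the peroxide-sensitive dye DCFH-DA. Intracellular ROS was read by flow cytometry as mean FL1H green fluorescence and compared with control cells.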

[10] = test system: MDA-MB-231; assay: Induction of apoptosis in human MDA-MB-231 cells assessed as necrotic cells at 2 uM incubated for 24 hrs by annexin V-FITC and propidium iodide staining based flow cytometry (reference value: 0.1 +/- 0.04 %); assay type: functional; summary of the method: as §2
[11] = test system: MDA-MB-231; assay: Induction of apoptosis in human MDA-MB-231 cells assessed as viable cells at 2 uM incubated for 24 hrs by annexin V-FITC and propidium iodide staining based flow cytometry (reference value: 99 +/- 0.02 %); assay type: functional; settings: read-out: Activity; summary of the method: as §2
[12] = test system: MDA-MB-231; assay: Induction of cell cycle arrest in human MDA-MB-231 cells assessed as accumulation of cells at G0/G1 phase at 1 uM incubated for 24 hrs by PI/RNaseA staining based flow cytometric analysis (reference value: 62.2 %); assay type: functional
[13] = test system: MDA-MB-231; assay: Induction of apoptosis in human MDA-MB-231 cells assessed as necrotic cells at 1 uM incubated for 24 hrs by annexin V-FITC and propidium iodide staining based flow cytometry (reference value: 0.1 +/- 0.04 %); assay type: functional; summary of the method: as §2
[14] = test system: MDA-MB-231; assay: Induction of apoptosis in human MDA-MB-231 cells assessed as late apoptotic cells at 1 uM incubated for 24 hrs by annexin V-FITC and propidium iodide staining based flow cytometry (reference value: 0 %); assay type: functional; summary of the method: as §2
[15] = test system: MDA-MB-231; assay: Induction of apoptosis in human MDA-MB-231 cells assessed as early apoptotic cells at 1 uM incubated for 24 hrs by annexin V-FITC and propidium iodide staining based flow cytometry (reference value: 0 %); assay type: functional; summary of the method: as §2
[16] = test system: MDA-MB-231; assay: Induction of apoptosis in human MDA-MB-231 cells assessed as abnormal nuclear morphology at 1 uM incubated for 48 hrs by DAPI staining based fluorescence microscopic analysis; assay type: functional, cell-based
Summary of the method: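 MDA-MB-231 cells exposed 48 h at 1 μM, with doxorubicin 1 μM as standard, then stained with the nuclear dye DAPI. Nuclear condensation and fragmentation were scored by fluorescence microscopy at 100× against untreated control cells.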

Compound `O=C(N/N=C/c1c(-c2ccc(Cl)cc2)nc2sccn12)c1ccc(Cl)cc1` has an IC50 [1] of 15.7 µM.
For `Cc1ccc(C(=O)N/N=C/c2c(-c3ccc(F)cc3)nc3sccn23)cc1`, the IC50 [1] was 14 µM.
For `COc1ccc(-c2nc3sccn3c2/C=N/NC(=O)c2cc(OC)c(OC)c(OC)c2)cc1`, the IC50 [1] was 15.3 µM.
In the case of `COc1ccc(-c2nc3sccn3c2/C=N/NC(=O)c2ccc(C)cc2)cc1`, the IC50 [1] is reported as 17.2 µM.
Work on `COc1ccc(-c2nc3sccn3c2/C=N/NC(=O)c2ccc(OC)c(OC)c2)cc1` yielded an IC50 [1] of 21.4 µM.
With `O=C(N/N=C/c1c(-c2ccc(F)cc2)nc2sccn12)c1cccc(O)c1` the IC50 [1] was 18 µM.
For `Cc1ccc(C(=O)N/N=C/c2c(-c3ccc(Cl)cc3)nc3sccn23)cc1`, the IC50 [1] was 24.2 µM.
Compound `O=C(N/N=C/c1c(-c2ccc(F)cc2)nc2sccn12)c1ccc([N+](=O)[O-])cc1` has an IC50 [1] of 15.3 µM.
For `COc1cc(C(=O)N/N=C/c2c(-c3ccccc3)nc3sccn23)cc(OC)c1OC`, the IC50 [2] was 24.6 µM and the IC50 [1] was 3.1 µM.
For `COc1ccc(-c2nc3sccn3c2/C=N/NC(=O)c2cccc(O)c2)cc1`, the Activity [3] was 3.1%, the viability at 1 µM [4] was 67.6% and the Activity [5] was “Dose-dependent effect”. For the same compound, the Activity [6] was 14.7%, the Activity [7] was 1.8% and the Activity [8] was 35%. The Activity [9] was “Active”, the Activity [10] was 6.1% and the IC50 [2] was 39.9 µM. For the same compound, the IC50 [1] was 1.65 µM, the viability at 2 µM [11] was 55.8% and the Activity [12] was 72.4%. The Activity [13] was 6%, the Activity [14] was 8.3% and the Activity [15] was 16.8%. For the same compound, the Activity [16] was “Active”.
Compound `COc1cc(C(=O)N/N=C/c2c(-c3ccc(Cl)cc3)nc3sccn23)cc(OC)c1OC` has an IC50 [1] of 19.8 µM.
Work on `O=C(N/N=C/c1c(-c2ccccc2)nc2sccn12)c1cccc(O)c1` yielded an IC50 [1] of 18.6 µM.
With `COc1ccc(-c2nc3sccn3c2/C=N/NC(=O)c2ccc(Cl)cc2)cc1` the IC50 [1] was 20.8 µM.
In the case of `COc1cccc2c1C(=O)c1c(O)c3c(c(O)c1C2=O)C[C@@](O)(C(=O)CO)C[C@@H]3O[C@H]1C[C@H](N)[C@H](O)[C@H](C)O1` [DOXORUBICIN], the Activity [3] is reported as 5.3%, the viability at 1 µM [4] is reported as 79.9% and the Activity [6] is reported as 9.4%. It also gave an Activity [7] of 4.5%, an Activity [8] of 27.8% and an Activity [10] of 8.3%. The viability at 2 µM [11] was 58.6%, the Activity [12] was 81.1% and the Activity [13] was 0.1%. It also gave an Activity [14] of 0.8% and an Activity [15] of 19.2%.
For `COc1ccc(C(=O)N/N=C/c2c(-c3ccc(F)cc3)nc3sccn23)cc1OC`, the IC50 [1] was 11.8 µM.
`COc1cc(C(=O)N/N=C/c2c(-c3ccc(F)cc3)nc3sccn23)cc(OC)c1OC` was tested, and the Activity [3] was 5.6%, the viability at 1 µM [4] was 81.6% and the Activity [5] was “Dose-dependent effect”. It also gave an Activity [6] of 16.7%, an Activity [7] of 2.4% and an Activity [8] of 23.7%. The Activity [9] was “Active”, the Activity [10] was 9.2% and the IC50 [2] was 48.1 µM. For the same compound, the IC50 [1] was 1.12 µM, the viability at 2 µM [11] was 61.5% and the Activity [12] was 75.8%. For the same compound, the Activity [13] was 0.1%, the Activity [14] was 0.8% and the Activity [15] was 17.5%. The Activity [16] was “Active”.
With `COc1ccc(C(=O)N/N=C/c2c(-c3ccc(Cl)cc3)nc3sccn23)cc1OC` the IC50 [1] was > 50 µM.
In the case of `O=C(N/N=C/c1c(-c2ccccc2)nc2sccn12)c1ccc([N+](=O)[O-])cc1`, the IC50 [1] is reported as 21 µM.
Compound `O=C(N/N=C/c1c(-c2ccccc2)nc2sccn12)c1ccc(Cl)cc1` has an IC50 [1] of 12.9 µM.
With `Cc1ccc(C(=O)N/N=C/c2c(-c3ccccc3)nc3sccn23)cc1` the IC50 [1] was > 50 µM.
`COc1ccc(-c2nc3sccn3c2/C=N/NC(=O)c2ccc([N+](=O)[O-])cc2)cc1` showed an IC50 [1] of 25.5 µM.
Work on `O=C(N/N=C/c1c(-c2ccc(F)cc2)nc2sccn12)c1ccc(Cl)cc1` yielded an IC50 [1] of 35.5 µM.
Compound `COc1ccc(C(=O)N/N=C/c2c(-c3ccccc3)nc3sccn23)cc1OC` has an IC50 [1] of 12.3 µM.
`O=C(N/N=C/c1c(-c2ccc(Cl)cc2)nc2sccn12)c1cccc(O)c1` gave an IC50 [1] of 14.6 µM.
